One block for each molecule: values may come before it. Bridge positions count the residues as written; N and C are the ends. Peptide text beside a SMILES is read from it.
What was measured:
human recombinant SNAP25 = human recombinant SNAP25 (Homo sapiens, UniProt P60880); test: Quartz crystal microbalance binding to SNAP25
Method in brief: (§1)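 The 5 MHz Cr/Au quartz crystal was cleaned with isopropanol, ethanol and water. It was treated with 20 mM mercaptopropanesulfonate in 10 mM H₂SO₄ for 30 min, then with 10 µM (monomer) poly(allylamine hydrochloride) at pH 8 for 10 min. Human recombinant SNAP25 or BSA was deposited at 0.01 mg/mL for 10 min. After a baseline in 500 µL PBS, 50 µL of 300 µM peptide stock in PBS was added and mass change recorded.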

[1] = Quartz crystal microbalance, PAH control layer; type: binding; conditions: label-free, peptide 30μM final in PBS
[2] = Quartz crystal microbalance, PAH-BSA control multilayer; type: binding; conditions: label-free, peptide 30μM final in PBS
Method in brief: as §1

U87MG cells [3] = test: Viability without laser irradiation; type: cell-based; conditions: up to 30μM, 30 min at 37°C, no laser irradiation, 24 h, MTS
[4] = test system: adhesion of U87MG cells to collagen VI; test: U87MG adhesion to collagen VI-coated plates; type: cell-based; conditions: CES 30μM, 24 h, then 48 h, DAPI nuclei count
Method in brief: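 Wells were coated with collagen VI (5 µg/cm² from 50 µg/ml in 500 mM acetic acid) for 1 h at room temperature, then washed with PBS. U87MG cells were seeded with or without anti-SNAP25 antibody (5 µg/mL) or 30 µM test peptide. Medium was changed at 24 h and culture continued 48 h. Cells were fixed in 4% PFA, blocked and DAPI-stained, and nuclei were counted per image area (1.2 mm²).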

AD brain vasculature = conditions: ref [9], cited from earlier work
[5] = test system: connective tissue growth factor (CTGF) bound to the vascular extracellular matrix; conditions: ref [9]; cited from earlier work
[6] = test system: intracranial U87MG glioblastoma; test: In vivo homing, intracranial U87MG glioblastoma; design: species or system mice (female athymic nude), human U87MG xenograft; conditions: 30 nmoles i.v., 60 min circulation
Method in brief: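 Tumors were induced in female athymic nude mice by intracranial injection of 3×10^5 U87MG cells into the right striatum (2 mm lateral, 2 mm posterior to bregma, 2.5 mm deep) and grown 9 days. Mice received FAM-labelled peptide, 30 nmol in PBS i.v., for 60 min, then PBS perfusion, 4% PFA fixation, sucrose and OCT. 10 µm sections were stained without permeabilization for FAM with CD31 or SNAP25. n=3.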

WT-GBM tumors = test: In vivo homing, WT-GBM glioblastoma model; design: species or system mice (Fox/Nu); conditions: 30 nmoles i.v., 60 min circulation, n=3
Method in brief: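 Fox/Nu mice received 7×10^5 WT-GBM cells stereotactically into the right striatum and were used 6-7 days later. FAM-labelled peptide (30 nmol in PBS) was given i.v. and circulated 60 min. Mice were perfused intracardially with PBS, and organs were fixed in 4% PFA pH 7.4 overnight, sucrose-cryoprotected and OCT-embedded. 10 µm sections were stained without permeabilization for FAM and CD31 (primary 1/100 overnight 4°C; secondary 1/200). n=3.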

MCF10CA1a tumors = test: In vivo homing, orthotopic MCF10CA1a breast tumors; design: species or system athymic nude mice, human triple-negative breast cancer cells; conditions: 30 nmoles i.v., 60 min circulation, n=3
Method in brief: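 Orthotopic breast tumors: athymic nude mice were given 2×10^6 MCF10CA1a cells in PBS into the mammary gland and used 14 days later. FAM-labelled peptide (30 nmol in PBS) was injected i.v. and circulated 60 min, followed by PBS perfusion, overnight 4% PFA fixation, sucrose and OCT embedding. 10 µm sections were immunostained for FAM without permeabilization. n=3.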

healthy brain = test: In vivo homing, healthy brain; design: species or system mice; conditions: 30 nmoles i.v., 60 min circulation, n=3
Method in brief: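 Healthy (non-tumor) mice received FAM-labelled peptide, 30 nmol i.v. in PBS, for 60 min. Mice were perfused with PBS, and brains were fixed in 4% PFA, cryoprotected in sucrose and embedded in OCT. Sections were stained without permeabilization for FAM and SNAP25 (primary 1/100 overnight at 4°C, secondary 1/200). n=3.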

recombinant SNAP25 [7] = test: ELISA binding to SNAP25-coated plates; design: species or system human; conditions: plates coated with recombinant SNAP25, FAM-labeled peptide
Casein = test: ELISA binding to casein-coated plates; conditions: plates coated with Casein, FAM-labeled peptide
U87MG cells [8] = test: Photodynamic cytotoxicity; type: cell-based, human; conditions: 24 h, MTS
Method in brief: (§2)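 Cells (30.000/well) were attached overnight, then exposed 30 min to peptide–verteporfin conjugates at 3 µM final. Wells were washed 3× with full medium and refreshed. Irradiation used a 690 nm laser, 10 J/cm² at 160 mW/cm². After 24 h further culture, viability was measured by MTS/PMS (2 h, 37 °C, 5% CO₂), reading absorbance at 492 nm.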

LN229 cells = test: Photodynamic cytotoxicity; type: cell-based; conditions: 3μM conjugate, 30 min, 3 washes, 690nm laser 10 J/cm^2 (160 mW/cm^2), 24 h, MTS
Method in brief: as §2

SK-N-AS cells = test: Photodynamic cytotoxicity; type: cell-based; conditions: 3μM conjugate, 30 min, 3 washes, 690nm laser 10 J/cm^2 (160 mW/cm^2), 24 h, MTS
Method in brief: as §2

HEK293T cells = test: Photodynamic cytotoxicity; type: cell-based; conditions: 3μM conjugate, 30 min, 3 washes, 690nm laser 10 J/cm^2 (160 mW/cm^2), 24 h, MTS
Method in brief: as §2

recombinant SNAP25 [9] = test: Binding of SNAP25 to ECM array; design: species or system human; conditions: recombinant SNAP25 1/200, overnight 4°C, A488 anti-SNAP25 detection
Method in brief: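 Array slide of ECM proteins (collagens I, III, IV, V, VI, fibronectin, laminin, vitronectin, tropoelastin) washed in PBS and PBST, then blocked 1 h at room temperature in 5% BSA/5% FBS in PBST. Human recombinant SNAP25 was applied at 1/200 in 1/5-diluted blocking buffer overnight at 4°C. Bound protein was detected with A488 anti-SNAP25 at 1/200 overnight at 4°C, then imaged by fluorescence in the green channel.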

recombinant SNAP25 [10] = test: Surface plasmon resonance, immobilized SNAP25; type: binding, human; conditions: read-out: KD (estimative), SPR; one-to-one model, SNAP25 via His-Tag/Ni-NTA, collagen 20μg/ml, 20 °C, OpenSPR
Method in brief: (§3)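 SPR was run at 20 °C on an NTA sensor chip conditioned with 10 mM HCl, 200 mM imidazole and EDTA, then activated with 40 mM NiCl₂. His-tagged ligand was captured on channel 2 only: human recombinant SNAP25 at 150 µg/mL, or the control mouse M-CSF (28 kDa, 9-His) at 10 µg/mL. Collagen V or VI at 20 µg/ml in PBS flowed through both channels at 20 µl/min. Data were fitted to a one-to-one model.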

[11] = test system: control protein (recombinant mouse macrophage colony-stimulating factor (M-CSF)); test: Surface plasmon resonance, control protein; type: binding; conditions: control protein of similar molecular weight, immobilized in the same way, 20 °C
Method in brief: as §3

U87MG cells [12] = test: U87MG cell culture on collagens V and VI, morphology; type: cell-based; conditions: versus plastic (colonies); 5μg/cm^2 collagen coating
Method in brief: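 Plates were coated for 1 h at room temperature with bovine collagen VI or human collagen V (5 µg/cm², from 50 µg/ml in 500 mM acetic acid) and washed twice with PBS. U87MG cells were seeded and grown 24 h, then given fresh medium for another 48 h. Cells were fixed in 4% PFA, blocked, DAPI-stained and imaged by fluorescence microscopy.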

human recombinant SNAP25, sequence (P60880 whole entry): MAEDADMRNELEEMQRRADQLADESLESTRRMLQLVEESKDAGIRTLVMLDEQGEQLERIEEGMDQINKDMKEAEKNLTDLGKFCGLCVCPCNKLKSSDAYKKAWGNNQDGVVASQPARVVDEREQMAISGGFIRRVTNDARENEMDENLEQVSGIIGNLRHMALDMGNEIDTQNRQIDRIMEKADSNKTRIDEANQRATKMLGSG

Molecule: CC(=O)N[C@H]1CSSC[C@@H](C(N)=O)NC(=O)[C@H](CCC(=O)O)NC(=O)[C@H](CO)NC(=O)[C@H](CC(C)C)NC(=O)[C@H](CC(C)C)NC(=O)[C@@H]2CCCN2C(=O)[C@H](CO)NC(=O)[C@H](CCC(=O)O)NC1=O [CES] (Ac-CESPLLSEC-NH2; disulfide 1-9)
Kd (human recombinant SNAP25): 24 nM | dissociation rate upon washing with PBS, QCM (human recombinant SNAP25; SNAP25 on PAH layer, washing with PBS): slow dissociation rate | binding to control layer PAH, QCM [1]: did not bind to the control layers | binding to control multilayer PAH-BSA, QCM [2]: did not bind to the control layers | cytotoxicity of peptide alone, U87MG (U87MG cells [3]): did not elicit cytotoxicity | effect on adhesion of U87MG cells to collagen VI-coated plates [4]: affected the adhesion of U87MG cells to collagen VI-coated plates | homing to blood vessels of AD brain (AD brain vasculature; genetically modified mouse AD model, in vivo phage library screen, will be reported elsewhere): specifically accumulates (homes) in the blood vessels of AD brain

Molecule: CDAGRKQKC [reference compound]
recognition of AD brain vasculature (AD brain vasculature; mouse AD model): recognize the vasculature of AD brain very early in the development of the disease | target molecule (receptor) [5]: connective tissue growth factor (CTGF) bound to the vascular extracellular matrix

binding to SNAP25, ELISA (recombinant SNAP25 [7]): bound to SNAP25 | binding to Casein, ELISA (Casein): not to Casein
Molecule: FAM-Ahx-CESPLLSEC-NH2 (disulfide) [FAM-CES]
co-distribution with blood vessel marker CD31 in U87MG tumor ([6]; n=3, FAM/CD31 immunostaining): co-distributing with the blood vessel marker CD31 | colocalization with SNAP25 in U87MG tumors ([6]; n=3, FAM/SNAP25 immunostaining): apparent colocalization with SNAP25 in U87MG tumors | colocalization with CD31 in WT-GBM (WT-GBM tumors): showed colocalization with CD31 | homing to WT-GBM tumors (WT-GBM tumors): targeted WT-GBM tumors | tumor homing, orthotopic breast cancer (MCF10CA1a tumors): no tumor homing | homing to healthy brain (healthy brain): no homing to healthy brain

binding to SNAP25, ELISA (recombinant SNAP25 [7]): did not bind to SNAP25
Molecule: FAM-iRGD: FAM-labeled iRGD, another peptide with similar molecular weight and isoelectric point [reference compound]

Molecule: Vert-Ahx-CESPLLSEC-NH2 (disulfide) [CES-V]
toxicity, irradiated, U87MG (U87MG cells [8]; 3μM conjugate, 30 min, 3 washes, 690nm laser 10 J/cm^2 (160 mW/cm^2)): significant toxicity | difference in toxicity between irradiated CES-V and irradiated CtrlPep-V (U87MG cells [8]; 3μM, 690nm laser, compared across U87MG, LN229, SK-N-AS, HEK293T): only reached significance for U87MG | toxicity, irradiated, LN229 (LN229 cells): significant toxicity | toxicity, irradiated, SK-N-AS (SK-N-AS cells): no toxicity | toxicity, irradiated, HEK293T (HEK293T cells): no toxicity

binding of SNAP25 to ECM proteins, array (recombinant SNAP25 [9]): non-binding
Molecule: collagen I: ECM protein on array

binding of SNAP25 to ECM proteins, array (recombinant SNAP25 [9]): non-binding
Molecule: collagen III: ECM protein on array

binding of SNAP25 to ECM proteins, array (recombinant SNAP25 [9]): non-binding
Molecule: collagen IV: ECM protein on array

binding of SNAP25 to ECM proteins, array (recombinant SNAP25 [9]): binding of SNAP25 to collagens V and VI | Kd (recombinant SNAP25 [10]): 7200 nM | binding to control protein, SPR [11]: no binding
Molecule: collagen V: Human type V Collagen-Lyophilized (Southern Biotech, Cat # 1270–01)
U87MG growth morphology on collagen-coated plates (U87MG cells [12]): formed monolayers and presented particles attached to the plate

binding of SNAP25 to ECM proteins, array (recombinant SNAP25 [9]): binding of SNAP25 to collagens V and VI | Kd (recombinant SNAP25 [10]): 15 nM | binding to control protein, SPR [11]: no binding
Molecule: collagen VI: Bovine Type VI Collagen-Solution (Southern Biotech Cat # 1300–02S)
U87MG growth morphology on collagen-coated plates (U87MG cells [12]): formed monolayers and presented particles attached to the plate

— article PMC11429891 (bioRxiv, 2024)
